# SUMO1-SIM PPI = modulators of human SUMO1-mediated protein-protein interactions; AID 602429; SUMO1 binding to a labelled peptide, TR-FRET, 1 h; 360,000 tested, 0.33% active; P63165; inhibition, % at 20 µM; in the data active = inhibition above about 37%
# DNMT1 inh = inhibitors of human DNMT1; P26358; DNMT1 molecular beacon, Hinp1I cleavage, fluorescence; inhibition (reported as % activation of signal), % at 10 µM; 360,000 tested, 0.83% active; AID 588458; in the data active = inhibition above about 50%
# NadD inh = NadD (S. aureus) enzyme inhibition | purified NadD enzyme, colorimetric absorbance read-out | inhibition, % at 20 µM | 360,000 tested, 0.78% active; in the data active = inhibition above about 26%
# LMPTP block = LMPTP (human) inhibition; P24666; recombinant LMPTP-A, OMFP fluorogenic substrate, fluorescence intensity; inhibition, % at 20 µM; 360,000 tested, 0.22% active;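 active = compounds that cut the enzyme signal by at least half of the control window in the single-dose screen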;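 note: plate controls were DMSO wells with enzyme plus substrate for no effect and substrate without enzyme for full effect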
#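 test system = LMPTP-A | amount = 0.625 nM LMPTP-A final | reagent = fluorogenic phosphatase substrate OMFP at 400 µM final | incubation = 50 min at room temperature | benchmarks = no-enzyme low control, uninhibited high control | medium = Bis-Tris pH 6.0, DTT, detergent | signal = fluorescence intensity of OMFP turnover product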
# Scp1 inh = inhibitors of human Scp-1 phosphatase; inhibition, % at 20 µM; Q9GZU7; Recombinant Scp1, phosphopeptide, malachite green phosphate absorbance; 340,000 tested, 0.88% active;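 active = inhibition above about 50% at 20 µM, limit read from the data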;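 note: plate controls were DMSO wells with enzyme for no effect and wells lacking enzyme for full effect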
#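 Test system: SCP-1 phosphatase catalytic domain, residues 76-261 | Compound dosing: One concentration, 20 µM, with 1.0% DMSO | Schedule: 45 min room-temperature reaction, 5 min colour, 30 min stabiliser | Detection: Absorbance at 630 nm | Read-out basis: % inhibition of SCP-1 phosphate liberation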
# STEP block = blocks human striatal-enriched tyrosine phosphatase; P54829; recombinant STEP, OMFP fluorogenic substrate, fluorescence; inhibition, % at 20 µM; 360,000 tested, 0.25% active;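 active = inhibition at 20 µM, scaled per plate between control wells, above about 37%, limit read from the data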;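 note: 0% = DMSO with enzyme and substrate and 100% = substrate only without enzyme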
#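 material = STEP tyrosine phosphatase | reagent = fluorogenic phosphatase substrate OMFP at 25 µM final | doses = single compound dose of 20 µM, 1% DMSO final | schedule = 20 min reaction, room temperature, in the dark | measured by = fluorescence, 480/540 nm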
# Scp1 confirm = Scp-1 (human) inhibition, single-dose confirmed; shares compounds with Scp1 inh; inhibition, % at 20 µM; recombinant SCP-1 catalytic domain, phosphate release, malachite green absorbance; 2,500 tested, 61% active;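 note: plate controls were DMSO with enzyme for no effect and buffer wells lacking enzyme for full effect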
# MG interference = colorimetric interference in Scp-1 counter-screen; shares compounds with Scp1 inh; Colorimetric interference counterscreen, malachite green absorbance 630 nm; apparent inhibition (interference), % at 20 µM; 2,500 tested, under 10 active; AID 540313;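 note: compounds added after enzyme reaction finished so only phosphate colour detection is probed; plate controls were DMSO wells with completed Scp-1 reaction for no effect and substrate wells lacking enzyme for full effect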
# Scp-1 Tm shift = binds human Scp-1, shifting its melting temperature; shares compounds with Scp1 inh; Recombinant SCP1, Sypro Orange thermal shift Tm; thermal shift relative to vanadate control, % at 40 µM; 1,500 tested, 25% active; AID 540329;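 active = substances whose mean melting-temperature shift, as a percentage of the reference inhibitor's shift, reaches about 5.3%, limit read from the data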;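 note: 0% = Tm of DMSO wells and 100% = Tm with sodium orthovanadate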
# Active calls of the source: *; · = no result shown. Compounds with a hit are over-represented: about 2.3% of the library has one in this group of screens.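 Rule for the calls, unless noted: active = inhibition of at least 30% at 20 µM; inactive = the rest.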
SMILES,SUMO1-SIM PPI,DNMT1 inh,NadD inh,LMPTP block,Scp1 inh,STEP block,Scp1 confirm,MG interference,others
O=C(CCC(=O)Nc1cccc(Cl)c1)N/N=C/c1cc([N+](=O)[O-])ccc1O,-3,-1,5,0,3,2,·,·,
CC1=CC(C)[C@H](/C=N/n2c(=O)[nH]c3c([nH]c4ccc(C)cc43)c2=O)C(C)C1 (some centres undefined),-1,34,0,-2,-7,-4,·,·,
C=CCn1c(SCC(=O)NC23CC4CC(CC(C4)C2)C3)nc2cc(C(=O)O)ccc2c1=O,4,1,-4,-1,-9,0,·,·,
CC(=C/C(=O)O)/C=C/c1ccc(Cl)o1,2,106*,0,-1,61*,9,54*,-15,Scp-1 Tm shift=1
Cc1ccc(NC(=O)c2cccc(C(=O)Nc3ccc(C)cc3C(=O)O)c2)c(C(=O)O)c1,17,0,9,-2,57*,6,54*,-11,Scp-1 Tm shift=1
CC(=O)Nc1ccc(S(=O)(=O)NCCSCc2ccco2)cc1,16,-4,3,2,3,-1,·,·,
COc1ccc(OC)c(Cc2nnc(CCC(=O)NCc3nc4ccccc4s3)o2)c1,3,-3,-7,0,63*,1,-18,-13,
O=C(/C=C/c1ccco1)N1CCN(S(=O)(=O)c2cccs2)CC1,-3,10,0,7,58*,3,47*,-4,Scp-1 Tm shift=1
O=C(O)CCN1C(=O)/C(=C2\C(=O)N(Cc3ccc(F)cc3)c3ccccc32)SC1=S,14,4,2,82*,88*,93*,61*,-17,Scp-1 Tm shift=8.8*
CNC(=O)C(=O)Nc1ccc2c(c1)N(S(=O)(=O)c1cccs1)CCC2,7,0,-6,0,54*,-2,-22,-18,
COc1ccc(OC)c(-c2oc3ccccc3c(=O)c2O)c1,-7,0,-4,-2,-23,-2,·,·,
Cn1nc2c(c1C(=O)O)CCCC2,1,41,3,0,60*,-6,67*,1,Scp-1 Tm shift=-5
O=C(CN1C(=O)c2cccc([N+](=O)[O-])c2C1=O)OCC(=O)N1CCCCC1,-23,4,1,-1,5,0,·,·,
N#C/C(=C\c1c(N(Cc2ccccc2)Cc2ccccc2)nc2ccccn2c1=O)C(N)=O,-20,-3,-4,1,56*,2,-13,-9,
CCCSc1nnc(NC(=O)CSc2sc3c(O)cc(=O)[nH]c3c2C#N)s1,2,-1,-10,0,70*,-4,65*,-16,Scp-1 Tm shift=12*
CN(C)N=Nc1nc2c(c(=O)n(C)c(=O)n2C)n1CC1CO1 (centres undefined),-7,4,2,-3,-7,0,·,·,
Cc1ccn2c(=O)nc(SCC(=O)NCc3ccccc3Cl)nc2c1,8,6,10,16,47,1,57*,-19,Scp-1 Tm shift=-2
CCOc1ccccc1NC(=O)C(OC(=O)c1cnccn1)c1ccccc1 (centres undefined),6,-3,-5,-1,-10,-2,·,·,
O=C(CNC(=O)c1ccc(Cl)cc1)N/N=C/C=C/c1ccccc1,-2,8,0,5,84*,3,8,-11,
CC(=O)N1c2ccc(S(=O)(=O)N(C)CC(=O)Nc3ccccc3C)cc2CC1C (centres undefined),-4,-1,-4,-2,3,0,·,·,
O=C(NCc1ccco1)c1ccc(S(=O)(=O)N2CCCCC2)cc1,-1,3,-1,-2,3,-4,·,·,
COc1cccc(NC(=O)CSCc2cc(=O)n3nc(C4CC4)sc3n2)c1,-2,2,-4,-2,-4,-2,-17,-15,
CCOC(=O)N1CCN(CCC(=O)Nc2ccc(C)c(Br)c2)CC1,3,-1,-6,-1,-12,-6,·,·,
O=C(Cc1ccc(Br)cc1)NNC(=O)Nc1ccc(Cl)cc1,3,26,-4,0,63*,1,62*,-3,Scp-1 Tm shift=4
O=C(OCC(=O)c1ccc[nH]1)c1ccc([N+](=O)[O-])cc1,-34,-7,-5,1,-2,-2,·,·,
SMILES,SUMO1-SIM PPI,DNMT1 inh,NadD inh,LMPTP block,Scp1 inh,STEP block,Scp1 confirm,MG interference,others
Cc1cccc(OCCOCCN2CCOCC2)c1C,3,2,3,0,51*,2,-16,-13,
CCS(=O)(=O)N1Cc2cc(C(=O)N(C)C)nc(-c3cccc(-c4ccc(F)cc4)c3)c2[C@H]1CCO,-2,·,-2,0,·,·,·,·,
CCN1CCN(C(=O)c2cc3cc(F)ccc3[nH]2)CC1,0,1,-2,-1,0,-1,·,·,
COc1ccccc1-c1ncn(Cc2cccc(-c3ccccc3)c2)c1-c1ccco1,13,·,·,11,·,·,·,·,
Cc1cc(NC(=O)CSc2nnc(-c3cccc(F)c3)n2N)no1,6,13,3,1,11,4,·,·,
COc1ccc(-c2c(-c3ccccc3OC)sc3ccccc23)cc1OC,-5,-10,-15,2,-14,-2,·,·,
COc1ccc(S(=O)(=O)NCc2ccco2)cc1N(C)S(=O)(=O)c1ccccc1,2,2,-11,-2,-2,3,·,·,
Fc1ccccc1Sc1ccccc1CNC1=NCCN1,2,0,17,-1,97*,-3,84*,-15,Scp-1 Tm shift=-14
CCOC(=O)C(C(=O)Nc1ccccn1)C1CCCCC1 (centres undefined),-2,-2,2,0,50*,4,77*,-10,Scp-1 Tm shift=-4
Cc1cc2nc(-c3ccc(=O)[nH]c3)n(Cc3ccccc3)c2cc1C,2,-2,1,1,-4,-2,·,·,
Cc1ccc(OCC(=O)Nc2ccc(NC(=O)c3ccccc3)c(C)c2)cc1,7,3,-2,1,-11,-1,·,·,
O=C1NC(=Nc2ccccc2)S/C1=C\c1cccs1,-1,2,-5,31,97*,21,20,-14,
Cn1c(SCc2cc(=O)n3cc(Br)ccc3n2)nnc1C1COc2ccccc2O1 (centres undefined),-17,35,4,0,61*,3,41*,-21,Scp-1 Tm shift=-17
O=C(O)c1ccc2c(c1)C(=O)/C(=C/c1ccccc1)C2=O,1,15,3,5,76*,0,53*,-20,Scp-1 Tm shift=23*
